ChEMBL document CHEMBL2157866, “Virtual screening and computational optimization for the discovery of covalent prolyl oligopeptidase inhibitors with activity in human cells” (J Med Chem, 2012)
Calls of active or inactive are those of the source. No cut-off for these calls is given here.

Tests used:
[1] = molecular target: Dipeptidyl peptidase 4 (Homo sapiens) (UniProt P27487); assay: Inhibition DPP4 in human LN229 cell extracts using Gly-Pro-AMC substrate at 100 uM incubated for 30 mins by fluorimetric assay
Sequence of Dipeptidyl peptidase 4 (Homo sapiens) (P27487 whole entry, looked up): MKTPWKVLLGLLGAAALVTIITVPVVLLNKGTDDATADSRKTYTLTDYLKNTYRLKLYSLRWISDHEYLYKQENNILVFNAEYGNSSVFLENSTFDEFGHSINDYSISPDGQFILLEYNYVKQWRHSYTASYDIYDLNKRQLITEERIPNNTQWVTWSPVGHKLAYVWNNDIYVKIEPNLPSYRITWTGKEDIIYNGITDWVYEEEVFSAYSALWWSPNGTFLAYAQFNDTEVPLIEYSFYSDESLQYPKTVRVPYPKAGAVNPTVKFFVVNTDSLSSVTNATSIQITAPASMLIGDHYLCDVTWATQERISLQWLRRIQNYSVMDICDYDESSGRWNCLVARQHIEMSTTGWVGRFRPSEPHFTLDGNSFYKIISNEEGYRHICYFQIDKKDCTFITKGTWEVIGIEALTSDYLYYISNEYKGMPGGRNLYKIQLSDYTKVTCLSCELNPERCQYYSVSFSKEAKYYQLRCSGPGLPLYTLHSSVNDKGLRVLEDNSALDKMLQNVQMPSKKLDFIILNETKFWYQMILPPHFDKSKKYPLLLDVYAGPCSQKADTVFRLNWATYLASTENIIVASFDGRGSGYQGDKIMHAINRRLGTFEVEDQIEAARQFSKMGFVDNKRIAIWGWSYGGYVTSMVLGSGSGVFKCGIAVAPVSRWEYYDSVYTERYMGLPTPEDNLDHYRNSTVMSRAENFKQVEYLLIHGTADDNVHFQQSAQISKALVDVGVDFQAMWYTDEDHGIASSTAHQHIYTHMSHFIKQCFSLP
Summary of the method: (§1)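 Cells grown to confluence in DMEM with 4.5 g/L glucose (10% FCS for HCEC, 5% FCS for glioblastoma lines), then lysed in PBS with 0.1% Triton X-100. Inhibitor (methanol stock diluted in water) preincubated 5–10 min at room temperature in duplicate wells. Gly-Pro-AMC added at 10 μM final; fluorescence increase (ex/em 360/460 nm) read for 30 min at 37 °C.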

[2] = molecular target: Dipeptidyl peptidase 4 (Homo sapiens) (UniProt P27487); assay: Inhibition DPP4 in human LNZ308 cell extracts using Gly-Pro-AMC substrate at 100 uM incubated for 30 mins by fluorimetric assay; summary of the method: as §1
[3] = molecular target: Dipeptidyl peptidase 4 (Homo sapiens) (UniProt P27487); assay: Inhibition DPP4 in human LN18 cell extracts using Gly-Pro-AMC substrate at 100 uM incubated for 30 mins by fluorimetric assay; summary of the method: as §1
[4] = molecular target: Prolyl endopeptidase FAP (Homo sapiens) (UniProt Q12884); assay: Inhibition at human recombinant FAPalpha at 100 uM
Sequence of Prolyl endopeptidase FAP (Homo sapiens) (Q12884 whole entry): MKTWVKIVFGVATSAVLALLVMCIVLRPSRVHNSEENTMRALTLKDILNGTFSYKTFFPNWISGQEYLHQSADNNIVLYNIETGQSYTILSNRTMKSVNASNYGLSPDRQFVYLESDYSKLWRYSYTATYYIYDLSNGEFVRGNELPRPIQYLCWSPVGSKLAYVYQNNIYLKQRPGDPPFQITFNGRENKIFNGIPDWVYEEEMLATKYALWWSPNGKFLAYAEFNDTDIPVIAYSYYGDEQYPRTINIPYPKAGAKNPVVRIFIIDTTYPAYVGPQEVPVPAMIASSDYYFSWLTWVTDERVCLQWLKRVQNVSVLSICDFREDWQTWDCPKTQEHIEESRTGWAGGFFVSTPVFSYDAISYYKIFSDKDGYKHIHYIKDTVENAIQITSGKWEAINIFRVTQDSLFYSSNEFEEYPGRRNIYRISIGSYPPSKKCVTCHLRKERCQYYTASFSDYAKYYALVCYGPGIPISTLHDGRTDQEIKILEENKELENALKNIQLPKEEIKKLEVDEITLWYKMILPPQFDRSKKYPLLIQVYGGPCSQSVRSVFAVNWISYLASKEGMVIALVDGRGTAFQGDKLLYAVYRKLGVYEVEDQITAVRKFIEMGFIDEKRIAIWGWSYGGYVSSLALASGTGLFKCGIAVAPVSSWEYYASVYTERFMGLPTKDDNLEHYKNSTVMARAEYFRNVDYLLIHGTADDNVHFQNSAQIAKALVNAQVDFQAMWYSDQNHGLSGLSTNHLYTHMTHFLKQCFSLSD
Summary of the method: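 Recombinant human FAPα diluted in PBS with 1 mg/mL BSA. Setup as for cell extracts: inhibitor preincubated 5–10 min at room temperature, then Z-Gly-Pro-AMC at 10 μM final. AMC fluorescence (ex/em 360/460 nm) recorded for 30 min at 37 °C.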

[5] = molecular target: Dipeptidyl peptidase 4 (Homo sapiens) (UniProt P27487); assay: Inhibition DPP4 in human HCEC cell extracts using Gly-Pro-AMC substrate at 100 uM incubated for 30 mins by fluorimetric assay; summary of the method: as §1
[6] = molecular target: T1, Prolyl endopeptidase (Homo sapiens) (UniProt P48147); assay: Inhibition of POP in intact human HCEC cells using Cbz-Gly-Pro-AMC substrate at 100 uM incubated for 30 mins by fluorimetric assay; assay type: cell-based
T1 sequence (whole entry): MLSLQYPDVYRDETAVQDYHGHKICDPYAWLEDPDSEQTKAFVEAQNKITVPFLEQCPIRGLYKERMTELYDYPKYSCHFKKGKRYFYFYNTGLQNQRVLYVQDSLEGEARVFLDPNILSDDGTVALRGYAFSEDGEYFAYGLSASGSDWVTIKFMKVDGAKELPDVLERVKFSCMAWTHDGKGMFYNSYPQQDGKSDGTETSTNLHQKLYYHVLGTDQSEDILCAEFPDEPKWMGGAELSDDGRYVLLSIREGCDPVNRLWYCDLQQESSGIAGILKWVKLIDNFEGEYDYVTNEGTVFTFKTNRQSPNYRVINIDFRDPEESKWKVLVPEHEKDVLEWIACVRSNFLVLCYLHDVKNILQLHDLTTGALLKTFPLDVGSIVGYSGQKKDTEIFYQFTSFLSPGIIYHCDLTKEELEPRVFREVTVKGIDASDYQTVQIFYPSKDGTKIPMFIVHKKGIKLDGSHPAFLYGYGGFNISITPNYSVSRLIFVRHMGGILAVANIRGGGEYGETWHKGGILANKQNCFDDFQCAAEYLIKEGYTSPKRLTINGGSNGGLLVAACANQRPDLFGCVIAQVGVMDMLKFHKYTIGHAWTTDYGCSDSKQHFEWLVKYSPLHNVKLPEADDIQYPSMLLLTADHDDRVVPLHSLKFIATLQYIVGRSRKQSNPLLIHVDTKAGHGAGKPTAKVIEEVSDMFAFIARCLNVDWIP
Summary of the method: (§2)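 Intact confluent monolayers kept in PBS pH 7.2–7.4 without detergent, in duplicate wells. Inhibitor added 5–10 min at room temperature before Z-Gly-Pro-AMC at 10 μM final. Fluorescence increase (ex/em 360/460 nm) followed for 30 min at 37 °C. IC50 obtained by plotting residual activity against inhibitor concentration.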

[7] = molecular target: T1, Prolyl endopeptidase (Homo sapiens); assay: Inhibition of POP in intact human LN18 cells using Cbz-Gly-Pro-AMC substrate at 100 uM incubated for 30 mins by fluorimetric assay; assay type: cell-based; summary of the method: as §2
[8] = molecular target: T1, Prolyl endopeptidase (Homo sapiens); assay: Inhibition of POP in intact human LNZ308 cells using Cbz-Gly-Pro-AMC substrate at 100 uM incubated for 30 mins by fluorimetric assay; assay type: cell-based; summary of the method: as §2
[9] = molecular target: T1, Prolyl endopeptidase (Homo sapiens); assay: Inhibition of POP in intact human LN229 cells using Cbz-Gly-Pro-AMC substrate at 100 uM incubated for 30 mins by fluorimetric assay; assay type: cell-based; summary of the method: as §2
[10] = molecular target: T1, Prolyl endopeptidase (Homo sapiens); assay: Inhibition of POP in human LN229 cell extracts using Cbz-Gly-Pro-AMC substrate at 100 uM incubated for 30 mins by fluorimetric assay
Summary of the method: (§3)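 Confluent monolayers (DMEM, 4.5 g/L glucose; 10% FCS for HCEC, 5% FCS for LN18/LN229/LNZ308) lysed in PBS containing 0.1% Triton X-100. Inhibitor preincubated 5–10 min at room temperature in duplicate wells. Z-Gly-Pro-AMC added at 10 μM final; fluorescence (ex/em 360/460 nm) recorded over 30 min at 37 °C. IC50 taken from residual activity plotted against decreasing inhibitor concentrations.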

[11] = molecular target: T1, Prolyl endopeptidase (Homo sapiens); assay: Inhibition of POP in human LN18 cell extracts using Cbz-Gly-Pro-AMC substrate at 100 uM incubated for 30 mins by fluorimetric assay; summary of the method: as §3
[12] = molecular target: T1, Prolyl endopeptidase (Homo sapiens); assay: Inhibition of POP in human LNZ308 cell extracts using Cbz-Gly-Pro-AMC substrate at 100 uM incubated for 30 mins by fluorimetric assay; summary of the method: as §3
[13] = molecular target: T1, Prolyl endopeptidase (Homo sapiens); assay: Inhibition of POP in human HCEC cell extracts using Cbz-Gly-Pro-AMC substrate at 100 uM incubated for 30 mins by fluorimetric assay; summary of the method: as §3

| inhibition [1] | inhibition [2] | inhibition [3] | inhibition [4] [%] | inhibition [5] | inhibition [6] | inhibition [7] | inhibition [8] | inhibition [9] | inhibition [10] [%] | inhibition [11] [%] | inhibition [12] [%] | inhibition [13] [%] | Compound |
| --- | --- | --- | --- | --- | --- | --- | --- | --- | --- | --- | --- | --- | --- |
| inactive | inactive | inactive | 34 | inactive |  |  |  |  |  |  |  |  | N#C[C@@H]1CCCN1C(=O)c1ccccc1C(=O)NCc1ccccc1 |
| inactive | inactive | inactive | 28 | inactive |  |  |  |  |  |  |  |  | N#C[C@@H]1CCCN1C(=O)c1cccc2c1C(=O)N(Cc1ccccc1)C2 |
| inactive | inactive | inactive |  | inactive | > 50% | > 50% | > 50% | > 50% |  |  |  |  | O=C(NCc1ccccc1)c1ccccc1C(=O)N1CCCC1 |
| inactive | inactive | inactive | 11 | inactive |  |  |  |  |  |  |  |  | O=C(c1cccc2c1C(=O)N(Cc1ccccc1)C2)N1CCCC1 |
| inactive | inactive | inactive |  | inactive | inactive | inactive | inactive | inactive | > 50 | > 50 | > 50 | > 50 | O=C(NCc1ccccc1)c1ccccc1C(=O)N1CCCCC1 |
